Calls of active or inactive are those of the source. No cut-off for these calls is given here.
Legend:
[1] = Drug metabolism in rat liver microsomes assessed as cytochrome P450-mediated 6-hydroxywarfarin metabolite formation measured for 10 mins by LC-UV analysis; assay type: ADME
How it was run: (§1)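 Time course with (S)-warfarin in uninduced rat liver microsomes (cytochrome P-450 1.0 nmol/mg protein; protein 2 mg/mL) at 37 °C and pH 7.4. NADPH-supported TES–MgCl2 incubation, with products quantified by LC. Single determination from a pool of five rats.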

[2] = Drug metabolism in rat liver microsomes assessed as cytochrome P450-mediated 4'-hydroxywarfarin metabolite formation measured after 10 mins by LC-UV analysis; assay type: ADME; how it was run: as §1
[3] = Drug metabolism in rat liver microsomes assessed as cytochrome P450-mediated 4-hydroxy-3-(3-oxo-1-phenyl-1-butenyl)-2H-1-benzopyran-2-one metabolite formation measured after 10 mins by LC-UV analysis; assay type: ADME; how it was run: as §1
[4] = Drug metabolism in rat liver microsomes assessed as cytochrome P450-mediated 7-hydroxywarfarin metabolite formation measured for 10 mins by LC-UV analysis; assay type: ADME; how it was run: as §1
[5] = Drug metabolism in rat liver microsomes assessed as cytochrome P450-mediated 6-hydroxywarfarin metabolite formation measured after 10 mins by LC-UV analysis; assay type: ADME; how it was run: as §1
[6] = Drug metabolism in rat liver microsomes assessed as cytochrome P450-mediated 4'-hydroxywarfarin metabolite formation measured for 10 mins by LC-UV analysis; assay type: ADME; how it was run: as §1
[7] = Drug metabolism in rat liver microsomes assessed as cytochrome P450-mediated 7-hydroxywarfarin metabolite formation measured after 10 mins by LC-UV analysis; assay type: ADME; how it was run: as §1
[8] = Drug metabolism in rat liver microsomes assessed as cytochrome P450-mediated 4-hydroxy-3-(3-oxo-1-phenyl-1-butenyl)-2H-1-benzopyran-2-one metabolite formation measured for 10 mins by LC-UV analysis; assay type: ADME; how it was run: as §1
[9] = Drug metabolism in phenobarbital-induced rat liver microsomes assessed as cytochrome P450-mediated 4-hydroxy-3-(3-oxo-1-phenyl-1-butenyl)-2H-1-benzopyran-2-one metabolite formation at 3 umol measured per nmol of CYP450 under acidic conditions by LC-UV analysis in presence of cumene hydroperoxide; assay type: ADME
How it was run: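 Phenobarbital-induced rat liver microsomes (100 mg/kg/day ip for 3 days) with 8.0 mg protein and warfarin sodium 3.0 × 10^-6 mol in 4.0 mL TES–MgCl2 buffer, pH 7.4, at 37 °C. No NADPH generating system; started with cumene hydroperoxide 3.3 × 10^-5 mol and stopped after 5 min. Products quantified by LC against external standards.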

[10] = Drug metabolism in PCN-induced rat liver microsomes assessed as cytochrome P450-mediated 4-oxo-3-(3-oxo-1-phenylbut-1-enyl)-4H-chromen-2-olate metabolite formation at 0.15 mmol measured under basic conditions by LC-UV analysis in presence of cumene hydroperoxide; assay type: ADME
How it was run: (§2)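 Liver microsomes from PCN-induced rats (100 mg/kg/day ip in corn oil for 3 days), 200 mL at 2.0 mg protein/mL in TES–MgCl2, pH 7.4, with (R)-warfarin sodium 1.5 × 10^-4 mol. Preincubated 5 min at 37 °C with shaking, started with cumene hydroperoxide 1.6 × 10^-4 mol, given a second equal addition at 10 min, stopped at 30 min on ice. Product isolated by preparative C18 LC.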

[11] = Drug metabolism in PCN-induced rat liver microsomes assessed as cytochrome P450-mediated 4-hydroxy-3-(3-oxo-1-phenyl-1-butenyl)-2H-1-benzopyran-2-one metabolite formation at 0.15 mmol measured per nmol of CYP450 under acidic conditions by LC-UV analysis in presence of cumene hydroperoxide; assay type: ADME; how it was run: as §2
Salmonella typhimurium [12] = assay: Mutagenicity in Salmonella typhimurium TA1535 by Ames test; assay type: toxicity, organism-based; conditions: salmonella enterica subsp. enterica serovar typhimurium
Rattus norvegicus [13] = assay: Antagonism of extrinsic coagulation factor-2 synthesis in rat plasma at 100 mg/kg, ip measured after 12 hrs; assay type: functional, organism-based; set-up: dose 100 mg/kg
How it was run: (§3)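 Six rats per group given 100 mg/kg ip, as sodium salt in saline or as free acid in corn oil. At 12 h, rats were anesthetized and blood drawn from the posterior vena cava into 3.8% trisodium citrate; plasma was taken at 2000g for 10 min. Clotting measured by one-stage fibrometer assay, and individual factors by a published method. Controls received vehicle or racemic warfarin sodium at 10 mg/kg ip.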

Rattus norvegicus [14] = assay: Antagonism of intrinsic coagulation factor-8 synthesis in rat plasma at 100 mg/kg, ip measured after 12 hrs; assay type: functional, organism-based; set-up: dose 100 mg/kg; how it was run: as §3
Rattus norvegicus [15] = assay: Antagonism of intrinsic coagulation factor-9 synthesis in rat plasma at 100 mg/kg, ip measured after 12 hrs; assay type: functional, organism-based; set-up: dose 100 mg/kg; how it was run: as §3
Rattus norvegicus [16] = assay: Antagonism of extrinsic coagulation factor-10 synthesis in rat plasma at 100 mg/kg, ip measured after 12 hrs; assay type: functional, organism-based; set-up: dose 100 mg/kg; how it was run: as §3
Liver microsome = assay: Drug metabolism in rat liver microsomes by LC-UV analysis; assay type: ADME
[17] = Activity at cytochrome P450 in PCN-induced rat liver microsomes treated with (R)-warfarin at 0.15 mmol measured under acidic conditions by LC-UV analysis in presence of cumene hydroperoxide; assay type: ADME; how it was run: as §2
Salmonella typhimurium [18] = assay: Mutagenicity in Salmonella typhimurium TA98 by Ames test; assay type: toxicity, organism-based; conditions: salmonella enterica subsp. enterica serovar typhimurium
Salmonella typhimurium [19] = assay: Mutagenicity in Salmonella typhimurium TA100 by Ames test in presence of liver microsomes; assay type: toxicity, organism-based; conditions: salmonella enterica subsp. enterica serovar typhimurium
Salmonella typhimurium [20] = assay: Mutagenicity in Salmonella typhimurium TA100 by Ames test; assay type: toxicity, organism-based; conditions: salmonella enterica subsp. enterica serovar typhimurium
Salmonella typhimurium [21] = assay: Mutagenicity in Salmonella typhimurium TA1537 by Ames test; assay type: toxicity, organism-based; conditions: salmonella enterica subsp. enterica serovar typhimurium
Salmonella typhimurium [22] = assay: Mutagenicity in Salmonella typhimurium TA1537 by Ames test in presence of liver microsomes; assay type: toxicity, organism-based; conditions: salmonella enterica subsp. enterica serovar typhimurium
Rattus norvegicus [23] = assay: Effect on fibrinogen level in rat plasma at 100 mg/kg, ip measured after 24 hrs; assay type: functional, organism-based; set-up: dose 100 mg/kg
Rattus norvegicus [24] = assay: Toxicity in ip dosed rat; assay type: organism-based; conditions: in vivo
[25] = Activity at cytochrome P450 in rat liver microsomes treated with (S)-warfarin at 3 umol measured under acidic conditions by LC-UV analysis in presence of NADPH; assay type: ADME
How it was run: (§4)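 Male Wistar rat liver microsomes, uninduced or phenobarbital-induced (100 mg/kg/day ip in saline for 3 days, harvested 24 h after the last dose). Per 4.0 mL of 0.01 M TES–0.002 M MgCl2, pH 7.4: (R)- or (S)-warfarin sodium 3.0 × 10^-6 mol, NADP 1.25 µmol, glucose 6-phosphate 62.1 µmol, 8.0 mg protein. Preincubated 1.0 min at 37 °C, started with yeast G6P dehydrogenase (5.0 units), stopped by filtration after 10 min. Products quantified by LC against external standards.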

Rattus norvegicus [26] = assay: Anticoagulant activity in rat plasma at 100 mg/kg, ip measured after 12 hrs by one-stage clotting assay; assay type: functional, organism-based; set-up: dose 100 mg/kg; how it was run: as §3
[27] = Activity at cytochrome P450 in rat liver microsomes treated with (S)-warfarin measured for 10 mins by LC-UV analysis; assay type: ADME
How it was run: (§5)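 Male Wistar rat hepatic microsomes, 8.0 mg protein in 4.0 mL 0.01 M TES-0.002 M MgCl2, pH 7.4. Enantiopure warfarin sodium 1.0 mg (3.0 × 10^-6 mol) with an NADPH-generating system (NADP 1.25 μmol, glucose 6-phosphate 62.1 μmol). Preincubated 1.0 min at 37 °C, started with G6P dehydrogenase 5.0 units, stopped after 10 min by filtration. Metabolites separated and quantified by LC against external standards.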

Salmonella typhimurium [28] = assay: Mutagenicity in Salmonella typhimurium TA98 by Ames test in presence of liver microsomes; assay type: toxicity, organism-based; conditions: salmonella enterica subsp. enterica serovar typhimurium
Salmonella typhimurium [29] = assay: Mutagenicity in Salmonella typhimurium TA1535 by Ames test in presence of liver microsomes; assay type: toxicity, organism-based; conditions: salmonella enterica subsp. enterica serovar typhimurium
Rattus norvegicus [30] = assay: Antagonism of extrinsic coagulation factor-7 synthesis in rat plasma at 100 mg/kg, ip measured after 12 hrs; assay type: functional, organism-based; set-up: dose 100 mg/kg; how it was run: as §3
[31] = Activity at cytochrome P450 in rat liver microsomes treated with (R)-warfarin measured for 10 mins by LC-UV analysis; assay type: ADME; how it was run: as §5
[32] = Activity at cytochrome P450 in phenobarbital-induced rat liver microsomes treated with (S)-warfarin at 3 umol measured under acidic conditions by LC-UV analysis in presence of NADPH; assay type: ADME; how it was run: as §4
[33] = Drug metabolism in rat liver microsomes assessed as cytochrome P450-mediated 7-hydroxywarfarin metabolite formation by LC-UV analysis in presence of carbon monoxide-oxygen mixture at ratio of 80:20; assay type: ADME
How it was run: (§6)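 Same NADPH-supported microsomal incubation (warfarin 3.0 × 10^-6 mol, 8.0 mg protein, 4.0 mL TES–MgCl2, pH 7.4). Flasks were sealed with a septum and equilibrated under the stated gas atmosphere for 15 min on ice, then incubated at 37 °C. Products quantified by LC.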

[34] = Drug metabolism in rat liver microsomes assessed as cytochrome P450-mediated 4-hydroxy-3-(3-oxo-1-phenyl-1-butenyl)-2H-1-benzopyran-2-one metabolite formation by LC-UV analysis in presence of carbon monoxide-oxygen mixture at ratio of 80:20; assay type: ADME; how it was run: as §6
[35] = Drug metabolism in rat liver microsomes assessed as cytochrome P450-mediated 4-hydroxy-3-(3-oxo-1-phenyl-1-butenyl)-2H-1-benzopyran-2-one metabolite formation by LC-UV analysis in presence of nitrogen; assay type: ADME; how it was run: as §6
[36] = Drug metabolism in rat liver microsomes assessed as cytochrome P450-mediated 4-hydroxy-3-(3-oxo-1-phenyl-1-butenyl)-2H-1-benzopyran-2-one metabolite formation at 3 umol measured under acidic conditions by LC-UV analysis in presence of NADPH; assay type: ADME; how it was run: as §4
[37] = Drug metabolism in PCN-induced rat liver microsomes assessed as cytochrome P450-mediated 4-hydroxy-3-(3-oxo-1-phenyl-1-butenyl)-2H-1-benzopyran-2-one metabolite formation at 0.15 mmol measured per nmol of CYP450 by LC-UV analysis
[38] = Drug metabolism in rat liver microsomes assessed as cytochrome P450-mediated 4-oxo-3-(3-oxo-1-phenylbut-1-enyl)-4H-chromen-2-olate metabolite formation at 3 umol measured under basic conditions by LC-UV analysis in presence of NADPH; assay type: ADME; how it was run: as §4
[39] = Drug metabolism in rat liver microsomes assessed as cytochrome P450-mediated 6-hydroxywarfarin metabolite formation by LC-UV analysis in presence of carbon monoxide-oxygen mixture at ratio of 80:20; assay type: ADME; how it was run: as §6
[40] = Drug metabolism in phenobarbital-induced rat liver microsomes assessed as cytochrome P450-mediated 4-oxo-3-(3-oxo-1-phenylbut-1-enyl)-4H-chromen-2-olate metabolite formation at 3 umol measured under basic conditions by LC-UV analysis in presence of NADPH; assay type: ADME; how it was run: as §4
[41] = Drug metabolism in phenobarbital-induced rat liver microsomes assessed as cytochrome P450-mediated 4-hydroxy-3-(3-oxo-1-phenyl-1-butenyl)-2H-1-benzopyran-2-one metabolite formation at 3 umol measured under acidic conditions by LC-UV analysis in presence of NADPH; assay type: ADME; how it was run: as §4
[42] = Drug metabolism in rat liver microsomes assessed as cytochrome P450-mediated 4'-hydroxywarfarin metabolite formation by LC-UV analysis in presence of carbon monoxide-oxygen mixture at ratio of 80:20; assay type: ADME; how it was run: as §6

## CC(=O)C[C@H](c1ccccc1)c1c(O)c2ccccc2oc1=O
[1]
  Drug metabolism: metabolite_detected
[2]
  Drug metabolism: metabolite_detected
[3]
  Drug metabolism: metabolite_notdetected
[4]
  Drug metabolism: metabolite_detected
[5]
  Drug metabolism: metabolite_detected
[6]
  Drug metabolism: metabolite_detected
[7]
  Drug metabolism: metabolite_detected
[8]
  Drug metabolism: metabolite_detected
[9]
  Drug metabolism: 0.15 nmol/min
[10]
  Drug metabolism: metabolite_detected
[11]
  Drug metabolism: 0.423 nmol/min

## CC(=O)CC(c1ccccc1)c1c(O)c2ccccc2oc1=O (stereo unspecified) [WARFARIN]
Salmonella typhimurium [12]
  Activity: Non-toxic
Rattus norvegicus [13]
  inhibition: inactive
Rattus norvegicus [14]
  inhibition: inactive
Rattus norvegicus [15]
  inhibition: inactive
Rattus norvegicus [16]
  inhibition: inactive
Liver microsome
  Drug metabolism: metabolite_notdetected
[17]
  Drug metabolism: metabolite_detected
Salmonella typhimurium [18]
  Activity: Non-toxic
Salmonella typhimurium [19]
  Activity: Non-toxic
Salmonella typhimurium [20]
  Activity: Non-toxic
Salmonella typhimurium [21]
  Activity: Non-toxic
Salmonella typhimurium [22]
  Activity: Non-toxic
Rattus norvegicus [23]
  Activity: inactive
Rattus norvegicus [24]
  Activity: Non-toxic
[25]
  Drug metabolism: metabolite_detected
Rattus norvegicus [26]
  Activity: inactive
[27]
  Drug metabolism: metabolite_detected
Salmonella typhimurium [28]
  Activity: Non-toxic
Salmonella typhimurium [29]
  Activity: Non-toxic
Rattus norvegicus [30]
  inhibition: inactive
[31]
  Drug metabolism: metabolite_detected
[32]
  Drug metabolism: metabolite_detected

## CC(=O)C[C@@H](c1ccccc1)c1c(O)c2ccccc2oc1=O
[33]
  Drug metabolism: metabolite_detected
[1]
  Drug metabolism: metabolite_detected
[2]
  Drug metabolism: metabolite_detected
[34]
  Drug metabolism: metabolite_detected
[3]
  Drug metabolism: metabolite_notdetected
[4]
  Drug metabolism: metabolite_detected
[35]
  Drug metabolism: metabolite_notdetected
[5]
  Drug metabolism: metabolite_detected
[36]
  Drug metabolism: metabolite_detected
[37]
  Drug metabolism: 0.19 nmol/min
[38]
  Drug metabolism: metabolite_detected
[39]
  Drug metabolism: metabolite_detected
[6]
  Drug metabolism: metabolite_detected
[7]
  Drug metabolism: metabolite_detected
[8]
  Drug metabolism: metabolite_detected
[40]
  Drug metabolism: metabolite_detected
[41]
  Drug metabolism: metabolite_detected
[42]
  Drug metabolism: metabolite_detected

From ChEMBL document CHEMBL3244411, “A new warfarin metabolite: structure and function” (J Med Chem, 1978)
